B1: tRNA (parent)
chain: GUUCCGUUGGCGUAAUGGUAACGCGUCUCCCUCCUAAGGAGAAGACUGCGGGUUCGAGUCCCGUACGGAACG

This sample holds only a part of the variants without activity. Bounds are passed on as bounds.

The series covers variants of B1. Kind of series: yeast fitness relative to wild type (ratio to wild type); higher = fitter; tRNA-Arg(CCU), competitive growth, 37 C, YPD. Put shortly:
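Changes in genotype frequencies gave Darwinian fitness relative to wild type. Frequencies were read by 100-nucleotide paired-end sequencing of gene amplicons before and after pooled Saccharomyces cerevisiae strains, carrying tRNA-Arg(CCU) gene variants at the native locus, were competed in YPD at 37°C for 24 hours in six replicates. A genotype was kept only with ≥ 100 starting reads, and estimates < 0.5 were set to 0.5.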
Consider GUUCCGUUGACGUAAUGGUAACGCGUCUCUCUCCUAAGGAGAAGACUGCGGGUUCGAGUCCCAUACGGAACG [G10A C30U G63A], for which the yeast fitness is 0.538.

Regarding GUUCCGUUGAUGUAGUGGUAACGCGUCUCUCUCCUAAGGAGAAGACUGCGGGUUCGAGUGCCGUACGGAACG [G10A C11U A15G C30U C60G], the yeast fitness is not above 0.5.

As to GUUCCGUUGACGUAAUGGUAACGCGUAUCCCUCCUAAGGAGAAGACUGCGGGUUCGAGUCCCGUACGGAACG [G10A C27A], the yeast fitness worked out at 0.801.

On to GUUCCGUUGACGUAAUGGUAACGCGUCUCCCUACCAAGGAGAAGACUGCGGGUUCGAGUACCGUACGGAACG [G10A C33A U35C C60A], for which the yeast fitness is not above 0.5.

With GUUCCGUUGACGUAAUGGUAACGCGUCUCCUUCCUAACGAGAAGACUGCGGGUUCGAGUCCCAUACGCGACG [G10A C31U G38C G63A G68C A69G], the yeast fitness was 0.578.

In the case of GUUCCGUUGACGUAAUGGUAACGCGUCUCCUUCCUAACGAGAAGACUGCGGGUUCGAGUCCCGUACGGAACG [G10A C31U G38C], the yeast fitness is 0.512.

As for GUUCCGUUGACGUAAUGGUAACGGGUCUCCCUCCUAAGGAGAAGACCGCGGGUUCGAGUCCUGUACGGAACG [G10A C24G U47C C62U], the yeast fitness was not above 0.5.

On to GUUCCGUUGACGUAAUGGUAAUGCGUCUCCCUCCUAAGGAGAAGGCUGCGGGUUCGAGUCCCGUACGGAACG [G10A C22U A45G], for which the yeast fitness is not above 0.5.

For the variant GUUCCGUUGACGUAAUGGUAAAGCGUCUCCCUCCUAAGGAGAAGACUGCGGGUUCGAGUCCCGUACGGAACG [G10A C22A], the yeast fitness came to 0.717.

As for GUUCCGUUGACGUAAUGGUAAGGCGUCUCCCUCCUAAGGAGAAGACUGCGGGUUCGAGUCCCGUACGGAACG [G10A C22G], the yeast fitness is 0.637.

In the case of GUUCCGUUGACGUAAUGGUAACGCGUCUACCUCCUAAGGAGAAGACUGCGGGUUGGAGUCCCGUGCGGAACG [G10A C29A C55G A65G], the yeast fitness came to 0.649.

As to GUUCCGUUGACGUAAUGGUAACGGGUCUCCCUCCUAAGGGGAAGAGUGCGGGUUCGAGUCCCGUACGGAACG [G10A C24G A40G C46G], the yeast fitness amounted to 0.556.

GUUCCGUUGACGUAAUGGUAACGUGUCUCCCUCCUAAGGAAAAGACUGUGGGAUCGAGUCCCGUAGGGAACG [G10A C24U G41A C49U U53A C66G]: the yeast fitness was not above 0.5.

In the case of GUUCCGUUGACGUAAUGGUAACGCGUCUCGCUCCUCAGGAGAAGACUGCGGGUUCGAAUCCCGUACGGAACG [G10A C30G A36C G58A], the yeast fitness is not above 0.5.

Take GUUCCGUUGACGUAAUGGUAACGCGUCUGCCUCCUAAGGAGAAGACUGCGGGUUCCAGACCCGUACGGAACG [G10A C29G G56C U59A]: the yeast fitness was not above 0.5.

GUUCCGUUGACGUAAUGGUAACGCGUCUCCUUCCUAAGGCGAAGACUACGGGUUCGAGUCCCGUACGGAACG [G10A C31U A40C G48A]: the yeast fitness was not above 0.5.

Regarding GUUCCGUUGACGUAAUGGUAACGCGUGUCCCUCCUAAGGAGAAGACUGCGGGUUCGAGUCCCCUACGGAACG [G10A C27G G63C], the yeast fitness is not above 0.5.

With GUUCCGUUGAUGUAAUGGUAACGCGUCUCCCUCCUAAGGAGAAGACUGCGGGUUCGACUCCCGUUCGGAACG [G10A C11U G58C A65U], the yeast fitness is not above 0.5.

For GUUCCGUUGACGUAAUGGUAACGCGUCUCCCUUCUAAGGAGAAGACUGCGGGUUCGAGUCCCGUCCGGAACG [G10A C33U A65C], the yeast fitness was not above 0.5.

Regarding GUUCCGUUGAUGUAAUGGUAACGCGUCUCCCUCCUAAGGAGAUGACUGCGGGUUCGAGUUCCGUACGGAACG [G10A C11U A43U C60U], the yeast fitness is not above 0.5.

As to GUUCCGUUGACGUAAUGGUAACGCGUCUCUCUCCUAAGGAGAAGAAUGCGGGUUCGAGUCCCGUACGGAACG [G10A C30U C46A], the yeast fitness is 0.695.

For the variant GUUCCGUUGAUGUAAUGGUAACGCGUCUACCUCAUAAGGAGAAAACUGCGGGUUCGAGUCCCGUAGGGAACG [G10A C11U C29A C34A G44A C66G], the yeast fitness was found to be 0.545.

As to GUUCCGUUGACGUAAUGGUAACGCGUCUGCCUCCUAAGGAGAAGACUGCGGGAUCCAGUCCGGUACGGCACG [G10A C29G U53A G56C C62G A69C], the yeast fitness was not above 0.5.

For the variant GUUCCGUUGACGUAAUGGUAACGCGUCUUCUUCCUAAGGAGAAGACUCCGGGUACGAGUCCCGUACGGAACG [G10A C29U C31U G48C U54A], the yeast fitness was not above 0.5.

Regarding GUUCCGUUGACGUAAUGGUAAUGCGUCUCCCUCCUAAGGAGAAGACUGCGGGUUCCAGUCCCGUACGGAACG [G10A C22U G56C], the yeast fitness came out at 0.566.

In the case of GUUCCGUUGACGUAAUGGUAACGCGUUCCACUCCUAAGGAGAAGACUACAGGUUCGAGUCCCGUACGGAACG [G10A C27U U28C C30A G48A G50A], the yeast fitness worked out at 0.985.

In the case of GUUCCGUUGACGUAAUGGUAACGCGUCUGCCUUCUAAGGAGAAGACUGCGGGUUCGAGUCCCGUACGGAACG [G10A C29G C33U], the yeast fitness is not above 0.5.

Consider GUUCCGUUGACGUAAUGGUAACGCGUCUCGCUCCUAAGGAGAAGACUGCGGGUUCGAGUGCCAUUUGGAACG [G10A C30G C60G G63A A65U C66U], for which the yeast fitness is not above 0.5.

In the case of GUUCCGUUGACGUAAUGGUAAGGCGUCUCCCUCCUAGAGAGAAGACUGCGGGUUCGAGUCCCGUACGGAACG [G10A C22G A37G G38A], the yeast fitness is not above 0.5.

Regarding GUUCCGUUGACGUAAUGGUAAUGCGUCUCCCUCCUAAGGAGAAGACCGCGGGUUCGAGUCCCGUACGGAACG [G10A C22U U47C], the yeast fitness is not above 0.5.

GUUCCGUUGACGUAAUGGUAACGCGUGUCCCUCCAAAGGAGAAGUCUGCGGGUUCGAGUCCCGUACAGAACG [G10A C27G U35A A45U G67A]: the yeast fitness was not above 0.5.

Consider GUUCCGUUGACGUAAUGGUAACGCGUAUCCCUCCCAAGGAGAAGACUGCGGGUUCGAGUCCCGUACGGAACG [G10A C27A U35C], for which the yeast fitness was not above 0.5.

For the variant GUUCCGUUGACGUAAUGGUAACGCGUCUUCCUCCUAAGGAGAACACUGCGGGUUCGAGUUCCGUACGGAACG [G10A C29U G44C C60U], the yeast fitness is not above 0.5.

For the variant GUUCCGUUGACGUAAUGGUAAUGCGUCUCCCUCCUAAGGAGAAGACUGCGGGUUCCAGUCCCGUACGGUACG [G10A C22U G56C A69U], the yeast fitness was not above 0.5.

GUUCCGUUGACGUAAUGGUAACGCGUAUCCCUCCUUUGGAGAAGACUCCGGGUUCGAGUCCCGUACGGAACG [G10A C27A A36U A37U G48C]: the yeast fitness was not above 0.5.

Regarding GUUCCGUUGACGUAAUGGUAACGCGUCUCCAUCCUAAGGAAAAGUCUGCGGGUUCGACUCCCGUACGGAACG [G10A C31A G41A A45U G58C], the yeast fitness is not above 0.5.

For the variant GUUCCGUUGACGUAAUGGUAACGUGUCUCCCUCCUCAGGAGAAGACUGCGGGUUCGAGUCCCGUACGGCACG [G10A C24U A36C A69C], the yeast fitness worked out at 0.534.

Turning to GUUCCGUUGACGUAAUGGUAACGCGUCUUCCUCCUAAGGAGAAGACUGUGGGUUCAAGUCCCGUACGGAACG [G10A C29U C49U G56A], the yeast fitness is 0.633.

These data come from the RNAGym collection of RNA variant scans (doi:10.1126/science.aae0568).
